Reference: article PMC3141330 (Biochemistry, 2010)
Values joined by “and” are separate entries in the source; they are usually repeats but may differ in a detail not shown here. Identical values can stand only once. “Also recorded” adds a separate entry of the source. Each block holds one molecule with its values, some of them ahead of it.

What was measured:
[1] = test system: HER2 in BT474 breast cancer cells; test: Western blot: HER2 in BT474 cells after 17-AAG; assay type: cell-based; conditions: BT474, 0.178 µM 17-AAG, 7 or 14 hours; qualitative, GAPDH loading control
[2] = test system: Hsp90 in BT474 breast cancer cells; test: Quantitative Western blot: Hsp90 in BT474 cells after 17-AAG; assay type: cell-based; conditions: BT474, 0.178 µM 17-AAG, 7 or 14 hours; Hsp90 dimer; same as normal
Procedure, shortened: (§1)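 BT474 cells, seeded overnight, were exposed to 0.178 µM test compound (Hsp90 inhibitor) for 7 or 14 h; untreated cells were harvested at 15 h. Cells were counted, then lysed in SDS buffer. Extract from 35,000 cells (Hsp70, Hsp90, HOP) or 70,000 cells (CHIP) was blotted with ECL detection against a linear purified-protein calibration series. Values were converted via cell number and a cell volume of 3.5×10⁻⁶ µl.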

[3] = test system: CHIP in BT474 breast cancer cells; test: Quantitative Western blot: CHIP in BT474 cells after 17-AAG; assay type: cell-based; conditions: BT474, 0.178 µM 17-AAG, 7 or 14 hours; CHIP monomer; constant versus normal
Procedure, shortened: as §1

[4] = test system: Hsp70 in BT474 breast cancer cells; test: Quantitative Western blot: Hsp70 in BT474 cells after 17-AAG; assay type: cell-based; conditions: BT474, 0.178 µM 17-AAG, 7 or 14 hours; ~10 µM (monomer) under normal conditions
Procedure, shortened: as §1

[5] = test system: HOP in BT474 breast cancer cells; test: Quantitative Western blot: HOP in BT474 cells after 17-AAG; assay type: cell-based; conditions: BT474, 0.178 µM 17-AAG, 7 or 14 hours; HOP monomer; same as normal
Procedure, shortened: as §1

Hsp90 [6] = conditions: ref [32]; cited from earlier work
HER2/neu = conditions: Hsp90 inhibition in cells; CHIP-dependent; ref [17]; cited from earlier work
CHIP [7] = biological target: T1, CHIP (Homo sapiens, UniProt Q9UNE7); test: ITC: C-terminal peptides of Hsp70 or Hsp90; assay type: binding; conditions: dimer and tetramer species of CHIP, data not shown
T1 sequence (Q9UNE7 1-303): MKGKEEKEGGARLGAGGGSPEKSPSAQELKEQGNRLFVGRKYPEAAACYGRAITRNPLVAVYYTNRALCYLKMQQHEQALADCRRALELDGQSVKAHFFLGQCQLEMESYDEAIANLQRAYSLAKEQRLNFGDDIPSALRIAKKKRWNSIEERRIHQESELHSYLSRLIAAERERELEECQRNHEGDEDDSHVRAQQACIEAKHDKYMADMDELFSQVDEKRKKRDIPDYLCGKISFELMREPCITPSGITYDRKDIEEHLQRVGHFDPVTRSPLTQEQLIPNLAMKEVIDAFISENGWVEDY

Hsp70 and Hsp90 = conditions: ref [18], cited from earlier work
[8] = test system: Hsp90-dependent client proteins; conditions: CFTRΔF508 and wild-type CFTR; ref [36]; cited from earlier work
CHIP [9] = biological target: T1, CHIP; assay type: biochemical; conditions: discussion summary
Procedure, shortened: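 Reactions contained 0.091 µM human UBE1, 20 µM UbcH5c, 20 µM CHIP, 100 µM Hsp70 T13G ±188 µM model client peptide. Buffer: 50 mM Tris pH 7.4, 150 mM KCl, 10 mM NaCl, 3 mM MgCl2, 10 mM ATP, 0.1 mM βME. Preincubated 30°C ~10 min, started with 0.5 mM ubiquitin. Timed aliquots ran on Coomassie SDS-PAGE; ubiquitin per CHIP monomer fitted linearly early (slope = rate); three independent experiments, SD.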

CHIP [10] = conditions: 'normal' non-Hsp90 inhibited cells, cycloheximide; ref [17]; cited from earlier work
Hsp90 [11] = test: Competition pull-down: HOP versus GST-CHIP for Hsp90; assay type: binding
Procedure, shortened: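 GST-CHIP (10 µM) and His6-Hsp90 (10 µM), or subsets as controls, were mixed with 3–30 µM His6-HOP in 50 mM Tris pH 7.4, 10 mM NaCl, 5 mM βME. Mixtures were held on ice ~10 min, then rotated with glutathione agarose at 4°C for 1 h and washed 4×. Bound protein was eluted in SDS buffer and resolved by Coomassie SDS-PAGE.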

Hsp90 [12] = test: Control Ni-NTA pull-down of HOP by His6-Hsp90; assay type: binding; conditions: 20 µM His6-Hsp90, 20 µM HOP without His6-tag, 150 mM KCl, 3 mM MgCl2, Ni-NTA, 4°C
Hsp70 = conditions: ref [35]; cited from earlier work
Hsp90 [13] = conditions: human Hsp90; ref [19]; cited from earlier work

Molecule: C=CCNC1=C2C[C@@H](C)C[C@H](OC)[C@H](O)[C@@H](C)/C=C(\C)[C@H](OC(N)=O)[C@@H](OC)/C=C\C=C(/C)C(=O)NC(=CC1=O)C2=O [17-AAG]
- HER2 levels upon 17-AAG treatment (in words) [1]: decrease in HER2 levels
- Hsp90 level upon 17-AAG treatment [2]: ~ 5 µM
- CHIP concentration upon 17-AAG treatment [3]: ~ 0.1 µM
- total Hsp70 cellular concentration upon 17-AAG treatment [4]: 39 µM and ~ 39 µM
- HOP level upon 17-AAG treatment [5]: ~ 3 µM
- binding to Hsp90 (in words) (Hsp90 [6]): binds to the ATP binding pocket and renders the chaperone unable to facilitate client protein folding process
- degradation of HER2/neu (in words) (HER2/neu): client proteins such as the oncoprotein HER2/neu undergo rapid CHIP-dependent degradation; also recorded: rapid degradation of the Hsp70/Hsp90 client protein HER2/neu

Molecule: COC1=C2C[C@@H](C)C[C@H](OC)[C@H](O)[C@@H](C)/C=C(\C)[C@H](OC(N)=O)[C@@H](OC)/C=C\C=C(/C)C(=O)NC(=CC1=O)C2=O [geldanamycin]
- degradation of HER2/neu (in words) (HER2/neu): rapid degradation of the Hsp70/Hsp90 client protein HER2/neu

Molecule: Carboxyl terminus of Hsc70-interacting protein [CHIP]
- binding of both CHIP oligomeric species to Hsp70 (in words) (CHIP [7]): both oligomeric species of CHIP bind Hsp70 with the same binding affinity and stoichiometry
- effect of CHIP over-expression on Hsp70 levels (in words) (Hsp70 and Hsp90; over-expression of CHIP): decrease in Hsp70 levels
- effect of CHIP on half-life of Hsp70 and Hsp90 (in words) (Hsp70 and Hsp90): greatly decreased the half-life of both Hsp70 and Hsp90, with degradation of Hsp70 being more pronounced
- degradation of CFTR on increase in CHIP concentration (in words) [8]: leads to degradation of a cystic fibrosis causing mutant of Hsp70/Hsp90 client protein CFTR, CFTRΔF508; also recorded: also leads to degradation of wild-type CFTR
- rate of ubiquitination at substrate concentrations much above KM (CHIP [9]): ~ 0.1 ubiquitin molecules attached/CHIP monomer/minute

Molecule: HER2: oncoprotein, Hsp70/Hsp90 client protein
- half life of HER2 in normal cells (CHIP [10]): less than 1 hour

- binding of HOP to CHIP, control (in words) (Hsp90 [11]; control lanes, glutathione agarose pull-down with GST-CHIP): HOP does not bind to CHIP
Molecule: Hsp70/Hsp90 organizing protein [HOP]
- competition with CHIP for binding to Hsp90 (in words) (Hsp90 [11]; 3-30 µM His6-HOP, 10 µM GST-CHIP, 10 µM His6-Hsp90, 50 mM Tris pH 7.4, 10 mM NaCl, 5 mM βME, 4°C 1 hour, glutathione agarose): CHIP does not pull-down HOP through Hsp90, but that HOP and CHIP compete for binding to Hsp90; also recorded: HOP is competing with CHIP for binding to Hsp90
- pull-down of HOP by Hsp90 (in words) (Hsp90 [12]): the HOP and Hsp90 interaction is stable; also recorded: HOP does not bind non-specifically to the resin but binds to Hsp90

Molecule: Hsp70: heat shock induced monomeric molecular chaperone; recombinant His6-Hsp70
- kcat for client peptide stimulated hydrolysis of ATP by Hsp70 (Hsp70): 0.0017 to 0.005 s⁻¹

Molecule: Hsp90: heat shock induced homo-dimeric molecular chaperone; recombinant His6-Hsp90β
- kcat of ATP hydrolysis by Hsp90 (Hsp90 [13]): ~ 0.09 min^−1
